Values after ≈ are worked out from the molar mass of the structure shown.
Tests used:
[1] = system: Enterococcus faecalis; assay: Antibacterial activity against Streptococcus faecalis assessed as inhibition of microbial growth incubated for 18 to 22 hrs by broth microdilution method; format: functional
How it was run: (§1)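 Broth microdilution in Mueller-Hinton II broth following NCCLS recommendations; compounds dissolved in DMSO.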

[2] = system: Staphylococcus warneri; assay: Antibacterial activity against Staphylococcus warneri assessed as inhibition of microbial growth incubated for 18 to 22 hrs by broth microdilution method; format: functional; how it was run: as §1
[3] = system: Enterobacter; assay: Antibacterial activity against Enterobacter spp. assessed as inhibition of microbial growth incubated for 18 to 22 hrs by broth microdilution method; format: functional; how it was run: as §1
[4] = system: [Candida] sake; assay: Antifungal activity against Candida sake clinical isolates assessed as inhibition of microbial growth incubated for 24 hrs by broth microdilution method; format: functional; conditions: Fermentozyma sake
How it was run: (§2)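 Twenty-two clinical Candida isolates (8 C. albicans, 4 C. glabrata, 3 C. tropicalis, 3 C. krusei, 2 C. parapsilosis, 2 C. sake) were identified by colony morphology and biochemistry and subcultured at 35 °C for purity. Compounds were dissolved in DMSO and tested by broth microdilution in Sabouraud dextrose broth per NCCLS/CLSI/EUCAST guidance. Values are geometric mean MIC per species (µg/mL).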

[5] = system: Candida tropicalis; assay: Antifungal activity against Candida tropicalis clinical isolates assessed as inhibition of microbial growth incubated for 24 hrs by broth microdilution method; format: functional; how it was run: as §2
[6] = Cytotoxicity against human Hep2 cells assessed as reduction in cell viability incubated for 24 hrs by trypan blue dye exclusion assay; format: cell-based; conditions: HEp-2 cells
How it was run: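 Hep2 (human laryngeal epidermoid carcinoma) cells were exposed to five concentrations from 0.05 to 100 µg/mL for 24 h at 37 °C, and viability was scored by Trypan Blue exclusion as survival fraction. Controls were medium alone, DMSO-treated cells and 1 mM sodium nitroprusside. CC50 is the mean ± SD of at least three independent experiments.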

[7] = system: Staphylococcus aureus; assay: Antibacterial activity against Staphylococcus aureus assessed as inhibition of microbial growth incubated for 18 to 22 hrs by broth microdilution method; format: functional; how it was run: as §1
[8] = system: Proteus mirabilis; assay: Antibacterial activity against Proteus mirabilis assessed as inhibition of microbial growth incubated for 18 to 22 hrs by broth microdilution method; format: functional; how it was run: as §1
[9] = system: Candida parapsilosis; assay: Antifungal activity against Candida parapsilosis clinical isolates assessed as inhibition of microbial growth incubated for 24 hrs by broth microdilution method; format: functional; conditions: Lodderomyces parapsilosis; how it was run: as §2
[10] = system: Candida albicans; assay: Antifungal activity against Candida albicans clinical isolates assessed as inhibition of microbial growth incubated for 24 hrs by broth microdilution method; format: functional; how it was run: as §2
[11] = system: Pichia kudriavzevii; assay: Antifungal activity against Candida krusei clinical isolates assessed as inhibition of microbial growth incubated for 24 hrs by broth microdilution method; format: functional; how it was run: as §2
[12] = system: Nakaseomyces glabratus; assay: Antifungal activity against Candida glabrata clinical isolates assessed as inhibition of microbial growth incubated for 24 hrs by broth microdilution method; format: functional; how it was run: as §2
[13] = system: Escherichia coli; assay: Antibacterial activity against Escherichia coli assessed as inhibition of microbial growth incubated for 18 to 22 hrs by broth microdilution method; format: functional; how it was run: as §1
[14] = system: Streptococcus alpha-hemolyticus (Streptococcus sp.); assay: Antibacterial activity against Streptococcus Streptococcus alpha hemolyticus assessed as inhibition of microbial growth incubated for 18 to 22 hrs by broth microdilution method
[15] = system: Klebsiella oxytoca; assay: Antibacterial activity against Klebsiella oxytoca assessed as inhibition of microbial growth incubated for 18 to 22 hrs by broth microdilution method; format: functional; how it was run: as §1
[16] = Selectivity index, ratio of CC50 for human Hep2 cells to MIC for Candida albicans clinical isolates; format: toxicity; conditions: HEp-2 cells, read-out: Selectivity Index
How it was run: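 Calculated as Hep2 CC50 (Trypan Blue exclusion, 24 h, 37 °C) divided by MIC against C. albicans.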

Row | SMILES | MIC [1] | MIC [2] | MIC [3] | MIC [4] | MIC [5] | MIC [7] | MIC [8] | MIC [9] | MIC [10] | MIC [11] | MIC [12] | MIC [13] | MIC [15] | CC50 at 24 h [6] | MIC [14] | selectivity ratio [16]
1 | C/C(=N/N=C1\NC(=O)CS1)c1cccs1 | ≥ 256 µg/mL | ≥ 256 µg/mL | ≥ 256 µg/mL | 16 µg/mL | 2 µg/mL | ≥ 256 µg/mL | ≥ 256 µg/mL | 16 µg/mL | 2 µg/mL | 8 µg/mL | 1 µg/mL | ≥ 256 µg/mL | ≥ 256 µg/mL | > 100 µg/mL | ≥ 256 µg/mL | > 50
2 | C/C(=N/N=C1\NC(=O)CS1)c1ccccn1 | ≥ 256 µg/mL | ≥ 256 µg/mL | ≥ 256 µg/mL | 16 µg/mL | 1 µg/mL | ≥ 256 µg/mL | ≥ 256 µg/mL | 16 µg/mL | 2 µg/mL | 8 µg/mL | 1 µg/mL | ≥ 256 µg/mL | ≥ 256 µg/mL | 56.8 µg/mL (≈ 242 µM) | ≥ 256 µg/mL | 28
3 | C/C(=N/N=C1/SCC(=O)N1Cc1ccccc1)c1cccnc1 | ≥ 256 µg/mL | ≥ 256 µg/mL | ≥ 256 µg/mL | 2 µg/mL | 2 µg/mL | ≥ 256 µg/mL | ≥ 256 µg/mL | 2 µg/mL | 2 µg/mL | 2 µg/mL | 2 µg/mL | ≥ 256 µg/mL | ≥ 256 µg/mL | 37.4 µg/mL (≈ 115 µM) |  | 18.5
4 | O=C1CS/C(=N/N=C2CCCCC2)N1Cc1ccccc1 | ≥ 256 µg/mL | ≥ 256 µg/mL | ≥ 256 µg/mL | 2 µg/mL | 2 µg/mL | ≥ 256 µg/mL | ≥ 256 µg/mL | 2 µg/mL | 2 µg/mL | 2 µg/mL | 2 µg/mL | ≥ 256 µg/mL | ≥ 256 µg/mL | 22.8 µg/mL (≈ 75.6 µM) |  | 11
5 | O=C1CSC(NN=C2CCCC2)=N1 | ≥ 256 µg/mL | ≥ 256 µg/mL | ≥ 256 µg/mL | 2 µg/mL | 2 µg/mL | ≥ 256 µg/mL | ≥ 256 µg/mL | 2 µg/mL | 2 µg/mL | 2 µg/mL | 2 µg/mL | ≥ 256 µg/mL | ≥ 256 µg/mL | 22.2 µg/mL (≈ 113 µM) | ≥ 256 µg/mL | 11.1
6 | Clc1ccccc1C(c1ccccc1)(c1ccccc1)n1ccnc1 [CLOTRIMAZOLE] |  |  |  | 2 µg/mL | 2 µg/mL |  |  | 2 µg/mL | 2 µg/mL | 2 µg/mL | 2 µg/mL |  |  | 38.8 µg/mL (≈ 113 µM) |  | 19

Continued, in another order:

Row | MIC [1] | MIC [2] | MIC [3] | MIC [4] | MIC [5] | MIC [7] | MIC [8] | MIC [9] | MIC [10] | MIC [11] | MIC [12] | MIC [13] | MIC [15] | SMILES | CC50 at 24 h [6] | MIC [14] | selectivity ratio [16]
7 | ≥ 256 µg/mL | ≥ 256 µg/mL | ≥ 256 µg/mL | 2 µg/mL | 2 µg/mL | ≥ 256 µg/mL | ≥ 256 µg/mL | 2 µg/mL | 2 µg/mL | 2 µg/mL | 2 µg/mL | ≥ 256 µg/mL | ≥ 256 µg/mL | CC(C)=N/N=C1\NC(=O)CS1 | 68.4 µg/mL (≈ 399 µM) | ≥ 256 µg/mL | 34
8 | ≥ 256 µg/mL | ≥ 256 µg/mL | ≥ 256 µg/mL | 2 µg/mL | 2 µg/mL | ≥ 256 µg/mL | ≥ 256 µg/mL | 2 µg/mL | 2 µg/mL | 2 µg/mL | 2 µg/mL | ≥ 256 µg/mL | ≥ 256 µg/mL | CCC/C(C)=N\N=C1/NC(=O)CS1 | 93.4 µg/mL (≈ 469 µM) | ≥ 256 µg/mL | 46.5
9 | ≥ 256 µg/mL | ≥ 256 µg/mL | ≥ 256 µg/mL | 2 µg/mL | 4 µg/mL | ≥ 256 µg/mL | ≥ 256 µg/mL | 2 µg/mL | 2 µg/mL | 2 µg/mL | 1 µg/mL | ≥ 256 µg/mL | ≥ 256 µg/mL | CCC(CC)=N/N=C1\NC(=O)CS1 | 49.2 µg/mL (≈ 247 µM) | ≥ 256 µg/mL | 24.5
10 | ≥ 256 µg/mL | ≥ 256 µg/mL | ≥ 256 µg/mL | 8 µg/mL | 4 µg/mL | ≥ 256 µg/mL | ≥ 256 µg/mL | 8 µg/mL | 2 µg/mL | 8 µg/mL | 2 µg/mL | ≥ 256 µg/mL | ≥ 256 µg/mL | CCCCC/C(C)=N\N=C1/NC(=O)CS1 | 71.8 µg/mL (≈ 316 µM) | ≥ 256 µg/mL | 35.5
11 | ≥ 256 µg/mL | ≥ 256 µg/mL | ≥ 256 µg/mL | 4 µg/mL | 1 µg/mL | ≥ 256 µg/mL | ≥ 256 µg/mL | 2 µg/mL | 4 µg/mL | 2 µg/mL | 1 µg/mL | ≥ 256 µg/mL | ≥ 256 µg/mL | CCCC/C(CC)=N\N=C1/NC(=O)CS1 | 46.4 µg/mL (≈ 204 µM) | ≥ 256 µg/mL | 11.5
12 | ≥ 256 µg/mL | ≥ 256 µg/mL | ≥ 256 µg/mL | 2 µg/mL | 8 µg/mL | ≥ 256 µg/mL | ≥ 256 µg/mL | 2 µg/mL | 2 µg/mL | 2 µg/mL | 1 µg/mL | ≥ 256 µg/mL | ≥ 256 µg/mL | CC1CCC/C1=N/N=C1\NC(=O)CS1 (centres undefined) | 52.8 µg/mL (≈ 250 µM) | ≥ 256 µg/mL | 26
13 | ≥ 256 µg/mL | ≥ 256 µg/mL | ≥ 256 µg/mL | 2 µg/mL | 2 µg/mL | ≥ 256 µg/mL | ≥ 256 µg/mL | 2 µg/mL | 2 µg/mL | 2 µg/mL | 2 µg/mL | ≥ 256 µg/mL | ≥ 256 µg/mL | CC1CC/C(=N/N=C2\NC(=O)CS2)C1 (centres undefined) | 50.8 µg/mL (≈ 240 µM) | ≥ 256 µg/mL | 25
14 | ≥ 256 µg/mL | ≥ 256 µg/mL | ≥ 256 µg/mL | 2 µg/mL | 8 µg/mL | ≥ 256 µg/mL | ≥ 256 µg/mL | 2 µg/mL | 2 µg/mL | 2 µg/mL | 1 µg/mL | ≥ 256 µg/mL | ≥ 256 µg/mL | CC1CCCC/C1=N/N=C1\NC(=O)CS1 (centres undefined) | 52.6 µg/mL (≈ 233 µM) | ≥ 256 µg/mL | 26

From ChEMBL document CHEMBL4190362, “Synthesis, biological evaluation and quantitative structure-active relationships of 1,3-thiazolidin-4-one derivatives. A promising chemical scaffold endowed with high antifungal potency and low cytotoxicity” (Eur J Med Chem, 2017)
